According to ChEMBL document CHEMBL4118251 (J Med Chem, 2018):

How the values were obtained:
[1] = biological target: T1, Gastric inhibitory polypeptide receptor (Homo sapiens, UniProt P48546); assay: Agonist activity at human GIP receptor expressed in HEK293 cells assessed as cAMP accumulation after 30 mins by HTRF assay; format: functional, cell-based
T1 sequence (P48546 whole entry): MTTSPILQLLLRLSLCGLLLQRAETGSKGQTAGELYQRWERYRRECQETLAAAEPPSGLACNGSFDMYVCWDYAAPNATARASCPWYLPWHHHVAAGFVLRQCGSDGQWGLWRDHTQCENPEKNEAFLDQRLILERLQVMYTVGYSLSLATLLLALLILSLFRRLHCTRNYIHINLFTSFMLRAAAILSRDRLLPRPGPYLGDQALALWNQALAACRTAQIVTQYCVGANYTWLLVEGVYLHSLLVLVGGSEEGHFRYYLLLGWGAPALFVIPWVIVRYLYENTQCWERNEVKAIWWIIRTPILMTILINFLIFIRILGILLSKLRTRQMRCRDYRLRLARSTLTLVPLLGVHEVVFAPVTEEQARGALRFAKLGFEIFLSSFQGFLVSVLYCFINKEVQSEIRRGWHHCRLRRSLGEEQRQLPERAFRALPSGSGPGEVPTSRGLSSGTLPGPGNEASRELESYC

[2] = biological target: Glucagon-like peptide 1 receptor (Homo sapiens, UniProt P43220); assay: Agonist activity at human GLP1R expressed in HEK293 cells assessed as cAMP accumulation after 30 mins by HTRF assay; format: functional, cell-based
Sequence of Glucagon-like peptide 1 receptor (P43220 whole entry): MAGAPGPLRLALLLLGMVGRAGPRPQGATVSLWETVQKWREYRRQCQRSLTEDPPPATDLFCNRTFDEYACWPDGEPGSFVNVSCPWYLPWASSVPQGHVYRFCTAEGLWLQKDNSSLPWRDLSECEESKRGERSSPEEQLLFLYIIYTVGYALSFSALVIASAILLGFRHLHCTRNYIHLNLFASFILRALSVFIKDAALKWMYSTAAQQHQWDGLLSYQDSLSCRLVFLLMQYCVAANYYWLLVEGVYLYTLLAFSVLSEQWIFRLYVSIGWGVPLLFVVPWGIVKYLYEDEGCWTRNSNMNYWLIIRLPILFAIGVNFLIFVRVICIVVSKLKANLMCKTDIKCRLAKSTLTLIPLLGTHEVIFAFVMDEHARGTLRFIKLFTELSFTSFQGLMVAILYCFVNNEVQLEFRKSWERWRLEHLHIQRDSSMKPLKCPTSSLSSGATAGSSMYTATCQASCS

Glucagon receptor = Glucagon receptor (Homo sapiens, UniProt P47871); assay: Agonist activity at human glucagon receptor expressed in HEK293 cells assessed as cAMP accumulation after 30 mins by HTRF assay; format: functional, cell-based
Sequence of Glucagon receptor (P47871 whole entry): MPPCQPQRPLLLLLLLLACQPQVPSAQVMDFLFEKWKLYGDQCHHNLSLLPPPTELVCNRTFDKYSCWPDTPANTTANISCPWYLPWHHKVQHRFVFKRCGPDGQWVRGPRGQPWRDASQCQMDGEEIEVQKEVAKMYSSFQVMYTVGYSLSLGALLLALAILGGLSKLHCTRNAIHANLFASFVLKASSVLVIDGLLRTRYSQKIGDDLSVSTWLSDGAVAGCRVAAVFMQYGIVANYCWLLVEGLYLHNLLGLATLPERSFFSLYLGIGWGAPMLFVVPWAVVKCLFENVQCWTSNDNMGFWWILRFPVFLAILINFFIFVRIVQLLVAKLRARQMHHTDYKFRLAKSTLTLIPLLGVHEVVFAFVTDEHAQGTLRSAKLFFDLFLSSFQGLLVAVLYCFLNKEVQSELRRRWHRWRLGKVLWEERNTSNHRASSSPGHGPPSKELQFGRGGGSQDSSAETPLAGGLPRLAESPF

Homo sapiens = species: Homo sapiens; assay: Selectivity ratio of EC50 for human GIP receptor expressed in HEK293 cells to EC50 for human GLP1R expressed in HEK293 cells; format: cell-based
Outline: (§1)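 HEK293 lines stably expressing human or monkey receptor were detached with accutase. Cells were resuspended at 400 000 cells/mL in HBSS/20 mM HEPES/0.1% BSA/2 mM IBMX and exposed to peptide for 30 min at room temperature. cAMP was read by HTRF (665/620 nm) after 1 h lysis.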

[3] = Agonist activity at monkey GIP receptor expressed in HEK293 cells assessed as cAMP accumulation after 30 mins by HTRF assay; format: cell-based, Macaca mulatta; outline: as §1
[4] = Agonist activity at monkey glucagon receptor expressed in HEK293 cells assessed as cAMP accumulation after 30 mins by HTRF assay; format: cell-based, Macaca mulatta; outline: as §1

| Molecule | EC50 [1] | EC50 [2] | EC50 (Glucagon receptor) | Ratio EC50 (Homo sapiens) | EC50 ([3]; Macaca mulatta, HEK293, 0.5 h) | EC50 ([4]; Macaca mulatta, HEK293, 0.5 h) | EC50 ([3]; hek293) | EC50 ([4]; hek293) |
| --- | --- | --- | --- | --- | --- | --- | --- | --- |
| CCCCCCCCCCCCCCCCCCC(=O)N[C@@H](CCC(=O)NCCCC[C@H](NC(=O)[C@H](CCC(N)=O)NC(=O)[C@H](CCCCN)NC(=O)[C@H](CO)NC(=O)[C@H](CC(C)C)NC(=O)[C@H](CC(=O)O)NC(=O)[C@H](CO)NC(=O)[C@@H](NC(=O)[C@H](Cc1ccccc1)NC(=O)[C@@H](NC(=O)CNC(=O)[C@H](CCC(N)=O)NC(=O)C(C)(C)NC(=O)[C@@H](N)Cc1cnc[nH]1)[C@@H](C)O)[C@@H](C)O)C(=O)N[C@@H](CC(=O)O)C(=O)N[C@@H](CCC(=O)O)C(=O)N[C@@H](CCC(N)=O)C(=O)N[C@@H](CCCNC(=N)N)C(=O)N[C@@H](C)C(=O)N[C@@H](CCCCN)C(=O)N[C@@H](CC(C)C)C(=O)N[C@@H](Cc1ccccc1)C(=O)N[C@H](C(=O)N[C@@H](CCC(=O)O)C(=O)N[C@@H](Cc1c[nH]c2ccccc12)C(=O)N[C@@H](CC(C)C)C(=O)N[C@@H](CCCCN)C(=O)N[C@@H](C)C(=O)NCC(=O)NCC(=O)N1CCC[C@H]1C(=O)N[C@@H](CO)C(=O)N[C@@H](CO)C(=O)NCC(=O)N[C@@H](C)C(=O)N1CCC[C@H]1C(=O)N1CCC[C@H]1C(=O)N1CCC[C@H]1C(=O)N[C@@H](CO)C(N)=O)[C@@H](C)CC)C(=O)O | 0.0397 nM | 2.5 pM | 1.9 pM | – | – | – | – | – |
| CCCCCCCCCCCCCCCCC(=O)N[C@@H](CCC(=O)N[C@@H](CCC(=O)NCCCC[C@H](NC(=O)[C@H](CCC(N)=O)NC(=O)[C@H](CCCCN)NC(=O)[C@H](CO)NC(=O)[C@H](CC(C)C)NC(=O)[C@H](CC(=O)O)NC(=O)[C@H](CO)NC(=O)[C@@H](NC(=O)[C@H](Cc1ccccc1)NC(=O)[C@@H](NC(=O)CNC(=O)[C@H](CCC(N)=O)NC(=O)C(C)(C)NC(=O)[C@@H](N)Cc1cnc[nH]1)[C@@H](C)O)[C@@H](C)O)C(=O)N[C@@H](CC(=O)O)C(=O)N[C@@H](CCC(=O)O)C(=O)N[C@@H](CCC(N)=O)C(=O)N[C@@H](CCCNC(=N)N)C(=O)N[C@@H](C)C(=O)N[C@@H](CCCCN)C(=O)N[C@@H](CC(C)C)C(=O)N[C@@H](Cc1ccccc1)C(=O)N[C@H](C(=O)N[C@@H](CCC(=O)O)C(=O)N[C@@H](Cc1c[nH]c2ccccc12)C(=O)N[C@@H](CC(C)C)C(=O)N[C@@H](CC(C)C)C(=O)N[C@@H](C)C(=O)NCC(=O)NCC(=O)N1CCC[C@H]1C(=O)N[C@@H](CO)C(=O)N[C@@H](CO)C(=O)NCC(=O)N[C@@H](C)C(=O)N1CCC[C@H]1C(=O)N1CCC[C@H]1C(=O)N1CCC[C@H]1C(=O)N[C@@H](CO)C(N)=O)[C@@H](C)CC)C(=O)O)C(=O)O | 0.189 nM | 4.8 pM | 1.6 pM | – | – | – | – | – |
| CCCCCCCCCCCCCCCCC(=O)N[C@@H](CCC(=O)N[C@@H](CCC(=O)NCCCC[C@H](NC(=O)[C@H](CCC(N)=O)NC(=O)[C@H](CCCCN)NC(=O)[C@H](CO)NC(=O)[C@H](CC(C)C)NC(=O)[C@H](CC(=O)O)NC(=O)[C@H](CO)NC(=O)[C@@H](NC(=O)[C@H](Cc1ccccc1)NC(=O)[C@@H](NC(=O)CNC(=O)[C@H](CCC(N)=O)NC(=O)C(C)(C)NC(=O)[C@@H](N)Cc1cnc[nH]1)[C@@H](C)O)[C@@H](C)O)C(=O)N[C@@H](CC(=O)O)C(=O)N[C@@H](CCC(=O)O)C(=O)N[C@@H](CCC(N)=O)C(=O)N[C@@H](CCCNC(=N)N)C(=O)N[C@@H](C)C(=O)N[C@@H](CCCCN)C(=O)N[C@@H](CC(C)C)C(=O)N[C@@H](Cc1ccccc1)C(=O)N[C@H](C(=O)N[C@@H](CCC(=O)O)C(=O)N[C@@H](Cc1c[nH]c2ccccc12)C(=O)N[C@@H](CC(C)C)C(=O)N[C@@H](CCCCN)C(=O)N[C@@H](C)C(=O)NCC(=O)NCC(=O)N1CCC[C@H]1C(=O)N[C@@H](CO)C(=O)N[C@@H](CO)C(=O)NCC(=O)N[C@@H](C)C(=O)N1CCC[C@H]1C(=O)N1CCC[C@H]1C(=O)N1CCC[C@H]1C(=O)N[C@@H](CO)C(N)=O)[C@@H](C)CC)C(=O)O)C(=O)O | 0.224 nM | 2.2 pM | 4.4 pM | – | – | – | – | – |
| CCCCCCCCCCCCCCCCC(=O)N[C@@H](CCC(=O)N[C@@H](CCC(=O)NCCCC[C@H](NC(=O)[C@H](CCC(N)=O)NC(=O)[C@H](CCCCN)NC(=O)[C@H](CO)NC(=O)[C@H](CC(C)C)NC(=O)[C@H](CC(=O)O)NC(=O)[C@H](CO)NC(=O)[C@@H](NC(=O)[C@H](Cc1ccccc1)NC(=O)[C@@H](NC(=O)CNC(=O)[C@H](CCC(N)=O)NC(=O)C(C)(C)NC(=O)[C@@H](N)Cc1cnc[nH]1)[C@@H](C)O)[C@@H](C)O)C(=O)N[C@@H](CC(=O)O)C(=O)N[C@@H](CCC(=O)O)C(=O)N[C@@H](CCC(N)=O)C(=O)N[C@@H](CCCNC(=N)N)C(=O)N[C@@H](C)C(=O)N[C@@H](CCCCN)C(=O)N[C@@H](CC(C)C)C(=O)N[C@@H](Cc1ccccc1)C(=O)N[C@H](C(=O)N[C@@H](CCC(=O)O)C(=O)N[C@@H](Cc1c[nH]c2ccccc12)C(=O)N[C@@H](CC(C)C)C(=O)N[C@H](C(=O)N[C@@H](C)C(=O)NCC(=O)NCC(=O)N1CCC[C@H]1C(=O)N[C@@H](CO)C(=O)N[C@@H](CO)C(=O)NCC(=O)N[C@@H](C)C(=O)N1CCC[C@H]1C(=O)N1CCC[C@H]1C(=O)N1CCC[C@H]1C(=O)N[C@@H](CO)C(N)=O)[C@@H](C)CC)[C@@H](C)CC)C(=O)O)C(=O)O | 0.0582 nM | 5.3 pM | 2.5 pM | – | – | – | – | – |
| CCCCCCCCCCCCCCCCC(=O)N[C@@H](CCC(=O)NCCCC[C@H](NC(=O)[C@H](CCC(N)=O)NC(=O)[C@H](CCCCN)NC(=O)[C@H](CO)NC(=O)[C@H](CC(C)C)NC(=O)[C@H](CC(=O)O)NC(=O)[C@H](CO)NC(=O)[C@@H](NC(=O)[C@H](Cc1ccccc1)NC(=O)[C@@H](NC(=O)CNC(=O)[C@H](CCC(N)=O)NC(=O)C(C)(C)NC(=O)[C@@H](N)Cc1cnc[nH]1)[C@@H](C)O)[C@@H](C)O)C(=O)N[C@@H](CC(=O)O)C(=O)N[C@@H](CCC(=O)O)C(=O)N[C@@H](CCC(N)=O)C(=O)N[C@@H](CCCNC(=N)N)C(=O)N[C@@H](C)C(=O)N[C@@H](CCCCN)C(=O)N[C@@H](CC(C)C)C(=O)N[C@@H](Cc1ccccc1)C(=O)N[C@H](C(=O)N[C@@H](CCC(=O)O)C(=O)N[C@@H](Cc1c[nH]c2ccccc12)C(=O)N[C@@H](CC(C)C)C(=O)NC(C)(C)C(=O)N[C@@H](C)C(=O)NCC(=O)NCC(=O)N1CCC[C@H]1C(=O)N[C@@H](CO)C(=O)N[C@@H](CO)C(=O)NCC(=O)N[C@@H](C)C(=O)N1CCC[C@H]1C(=O)N1CCC[C@H]1C(=O)N1CCC[C@H]1C(=O)N[C@@H](CO)C(N)=O)[C@@H](C)CC)C(=O)O | 1.16 nM | 6.4 pM | 15.4 pM | 181 | – | – | – | – |
| CC[C@H](C)[C@H](NC(=O)[C@H](Cc1ccccc1)NC(=O)[C@H](CCC(=O)O)NC(=O)[C@H](CCCCN)NC(=O)[C@H](C)NC(=O)[C@H](C)NC(=O)[C@H](CCC(N)=O)NC(=O)CNC(=O)[C@H](CCC(=O)O)NC(=O)[C@H](CC(C)C)NC(=O)[C@H](Cc1ccc(O)cc1)NC(=O)[C@H](CO)NC(=O)[C@H](CO)NC(=O)[C@@H](NC(=O)[C@H](CC(=O)O)NC(=O)[C@H](CO)NC(=O)[C@@H](NC(=O)[C@H](Cc1ccccc1)NC(=O)[C@@H](NC(=O)CNC(=O)[C@H](CCC(=O)O)NC(=O)[C@H](C)NC(=O)[C@@H](N)Cc1cnc[nH]1)[C@@H](C)O)[C@@H](C)O)C(C)C)C(=O)N[C@@H](C)C(=O)N[C@@H](Cc1c[nH]c2ccccc12)C(=O)N[C@@H](CC(C)C)C(=O)N[C@H](C(=O)N[C@@H](CCCCN)C(=O)NCC(=O)N[C@@H](CCCNC(=N)N)C(=O)O)C(C)C | > 100000 nM | – | – | – | > 100 µM | > 100000 nM | – | – |
| CCCCCCCCCCCCCCCCC(=O)N[C@@H](CCC(=O)NCCCC[C@H](NC(=O)[C@H](CCC(N)=O)NC(=O)[C@H](CCCCN)NC(=O)[C@H](CO)NC(=O)[C@H](CC(C)C)NC(=O)[C@H](CC(=O)O)NC(=O)[C@H](CO)NC(=O)[C@@H](NC(=O)[C@H](Cc1ccccc1)NC(=O)[C@@H](NC(=O)CNC(=O)[C@H](CCC(N)=O)NC(=O)[C@H](CO)NC(=O)[C@@H](N)Cc1cnc[nH]1)[C@@H](C)O)[C@@H](C)O)C(=O)N[C@@H](CC(=O)O)C(=O)N[C@@H](CO)C(=O)N[C@@H](CCCNC(=N)N)C(=O)N[C@@H](CCCNC(=N)N)C(=O)N[C@@H](C)C(=O)N[C@@H](CCC(N)=O)C(=O)N[C@@H](CC(=O)O)C(=O)N[C@@H](Cc1ccccc1)C(=O)N[C@H](C(=O)N[C@@H](CCC(=O)O)C(=O)N[C@@H](Cc1c[nH]c2ccccc12)C(=O)N[C@@H](CC(C)C)C(=O)N[C@@H](CCCCN)C(=O)N[C@@H](CC(N)=O)C(=O)NCC(=O)NCC(=O)N1CCC[C@H]1C(=O)N[C@@H](CO)C(=O)N[C@@H](CO)C(=O)NCC(=O)N[C@@H](C)C(=O)N1CCC[C@H]1C(=O)N1CCC[C@H]1C(=O)N1CCC[C@H]1C(=O)N[C@@H](CO)C(=O)O)[C@@H](C)CC)C(=O)O | 1.21 nM | 3.9 pM | 0.7 pM | – | – | – | – | – |
| GLUCAGON | – | – | – | – | – | – | > 100 µM | 0.0015 nM |
